One data set deals with CYP3A4 (Homo sapiens, UniProt P08684). Put plainly: Cytochrome P450 inhibition. Type of data set: in vitro ADME. An outline of the steps: (§1)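 Human liver microsomes (0.25 mg/mL final) were pre-incubated with the test compound at six concentrations (40 to 10 000, in water) for 30 min without or with NADPH, or with 0 min pre-incubation. Probe substrate and NADPH (1 mM) were then added (final DMSO 0.05%) and incubated 5 min at 37 °C. Isoform-specific time-dependent inhibitors served as positive controls. IC50 per condition was derived from the decrease in metabolite formation versus vehicle control.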
Chain of CYP3A4 (P08684 whole entry, canonical isoform): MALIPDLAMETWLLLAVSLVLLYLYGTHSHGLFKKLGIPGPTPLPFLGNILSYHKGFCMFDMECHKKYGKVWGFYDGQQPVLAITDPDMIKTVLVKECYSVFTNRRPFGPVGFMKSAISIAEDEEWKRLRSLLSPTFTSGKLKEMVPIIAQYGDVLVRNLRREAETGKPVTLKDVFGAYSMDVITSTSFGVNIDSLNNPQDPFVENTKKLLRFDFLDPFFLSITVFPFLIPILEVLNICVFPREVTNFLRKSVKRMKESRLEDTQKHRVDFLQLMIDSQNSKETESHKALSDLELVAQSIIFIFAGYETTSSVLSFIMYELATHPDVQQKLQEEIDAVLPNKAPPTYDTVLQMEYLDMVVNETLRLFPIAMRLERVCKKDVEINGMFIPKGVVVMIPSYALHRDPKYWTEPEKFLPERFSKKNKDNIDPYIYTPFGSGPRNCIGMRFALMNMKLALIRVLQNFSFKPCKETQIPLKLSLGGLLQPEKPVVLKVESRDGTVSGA

In the next data set the target is CYP2C19 (Homo sapiens, UniProt P33261). Put plainly: Cytochrome P450 inhibition. Type of data set: in vitro ADME. In short, it runs like this:
as §1

A further data set deals with T1, CYP1A2 (Homo sapiens, UniProt P05177).
T1 sequence (P05177 1-516): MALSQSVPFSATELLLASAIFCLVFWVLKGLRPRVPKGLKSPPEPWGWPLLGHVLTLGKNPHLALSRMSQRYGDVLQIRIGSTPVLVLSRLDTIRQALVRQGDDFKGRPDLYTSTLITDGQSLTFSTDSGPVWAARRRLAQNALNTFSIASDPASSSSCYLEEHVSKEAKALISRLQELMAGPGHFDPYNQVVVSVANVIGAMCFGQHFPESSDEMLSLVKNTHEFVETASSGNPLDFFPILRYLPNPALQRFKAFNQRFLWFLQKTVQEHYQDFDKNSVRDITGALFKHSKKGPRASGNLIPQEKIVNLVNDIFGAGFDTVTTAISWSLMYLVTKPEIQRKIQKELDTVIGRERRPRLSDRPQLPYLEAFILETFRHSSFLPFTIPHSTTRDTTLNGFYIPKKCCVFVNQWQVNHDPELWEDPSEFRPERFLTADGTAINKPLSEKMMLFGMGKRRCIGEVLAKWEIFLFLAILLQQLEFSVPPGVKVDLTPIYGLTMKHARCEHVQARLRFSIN
Put plainly: Cytochrome P450 inhibition. Type of data set: in vitro ADME. The note with it: substrate phenacetin; any pre-incubation condition. In short, it runs like this:
as §1

The target of another data set is T2, CYP2B6 (Homo sapiens, UniProt P20813).
T2 sequence (P20813 1-491): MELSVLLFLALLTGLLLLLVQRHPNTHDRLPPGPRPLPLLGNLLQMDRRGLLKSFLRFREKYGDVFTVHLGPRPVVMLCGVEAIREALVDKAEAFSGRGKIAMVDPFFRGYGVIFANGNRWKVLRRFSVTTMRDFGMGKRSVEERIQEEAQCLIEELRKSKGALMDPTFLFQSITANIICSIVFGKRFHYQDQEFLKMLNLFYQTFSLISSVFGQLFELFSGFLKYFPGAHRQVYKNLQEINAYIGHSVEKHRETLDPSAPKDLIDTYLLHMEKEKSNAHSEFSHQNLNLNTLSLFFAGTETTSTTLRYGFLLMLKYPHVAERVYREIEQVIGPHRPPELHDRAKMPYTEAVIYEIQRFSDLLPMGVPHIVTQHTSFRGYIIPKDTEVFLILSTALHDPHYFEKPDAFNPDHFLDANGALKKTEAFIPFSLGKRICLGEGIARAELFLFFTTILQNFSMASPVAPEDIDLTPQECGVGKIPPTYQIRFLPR
Put plainly: Cytochrome P450 inhibition. In kind it is in vitro ADME. The note with it: substrate bupropion; any pre-incubation condition. In short, it runs like this: as §1

Another data set deals with T3, CYP2C8 (Homo sapiens, UniProt P10632).
T3 sequence (P10632 1-490): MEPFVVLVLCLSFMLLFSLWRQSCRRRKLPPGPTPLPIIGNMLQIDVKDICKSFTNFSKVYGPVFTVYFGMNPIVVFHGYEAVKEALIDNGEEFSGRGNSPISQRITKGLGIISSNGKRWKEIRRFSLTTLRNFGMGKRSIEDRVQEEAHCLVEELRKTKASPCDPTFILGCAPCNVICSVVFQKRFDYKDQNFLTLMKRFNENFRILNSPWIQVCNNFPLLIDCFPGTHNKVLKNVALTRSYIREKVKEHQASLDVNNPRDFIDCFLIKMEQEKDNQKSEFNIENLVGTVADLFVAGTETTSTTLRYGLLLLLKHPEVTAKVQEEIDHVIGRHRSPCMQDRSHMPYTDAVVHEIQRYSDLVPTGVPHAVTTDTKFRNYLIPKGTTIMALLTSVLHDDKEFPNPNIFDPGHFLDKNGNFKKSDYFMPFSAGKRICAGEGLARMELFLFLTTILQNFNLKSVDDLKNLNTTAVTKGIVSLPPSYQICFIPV
Put plainly: Cytochrome P450 inhibition. Type of data set: in vitro ADME. As to conditions: substrate paclitaxel; any pre-incubation condition. An outline of the steps: as §1

The target in another data set is CYP2C9 (Homo sapiens, UniProt P11712). The data set is described as follows: Cytochrome P450 inhibition. The note with it: substrate diclofenac; any pre-incubation condition. In kind it is in vitro ADME. An outline of the steps:
as §1

For a further data set, the target named is CYP2D6 (Homo sapiens, UniProt P10635). The data set is described as follows: Cytochrome P450 inhibition. In kind it is in vitro ADME. As to conditions: substrate dextromethorphan; any pre-incubation condition. In short, it runs like this:
as §1

Another data set concerns the target P-gp (Homo sapiens, UniProt P08183). In kind it is in vitro ADME. In short, it runs like this: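 Bidirectional transport of loperamide was measured in a cell test system without and with a concentration range of the test compound; cyclosporin A was the control inhibitor. Papp = (dQ/dt)/(A×C0). Per replicate, A→B Papp was subtracted from B→A Papp to give net secretory flux. This was expressed as % of mean vehicle-control activity and fitted for IC50. Ki = IC50/(1+[S]×fu/Km), using loperamide Km 36.2.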

Data set [1] in a line: Clinical pharmacokinetics of treosulfan in plasma and urine. Type of data set: in vivo, human. As to conditions: for AUC / half-life: human, plasma, intravenous; for AUC: 14 g/m^2, AUC; for half-life: 14 g/m^2, apparent half‐life, median.
For data set [2] the following is noted: cited from earlier work.
For data set [3] the following is noted: cited from earlier work. This is another data set of the same source.
The conditions of data set [4]: cited from earlier work. This is another data set of the same source.

pIC50, pKi: −log10 of the molar value.

Chain of P-gp (P08183 whole entry): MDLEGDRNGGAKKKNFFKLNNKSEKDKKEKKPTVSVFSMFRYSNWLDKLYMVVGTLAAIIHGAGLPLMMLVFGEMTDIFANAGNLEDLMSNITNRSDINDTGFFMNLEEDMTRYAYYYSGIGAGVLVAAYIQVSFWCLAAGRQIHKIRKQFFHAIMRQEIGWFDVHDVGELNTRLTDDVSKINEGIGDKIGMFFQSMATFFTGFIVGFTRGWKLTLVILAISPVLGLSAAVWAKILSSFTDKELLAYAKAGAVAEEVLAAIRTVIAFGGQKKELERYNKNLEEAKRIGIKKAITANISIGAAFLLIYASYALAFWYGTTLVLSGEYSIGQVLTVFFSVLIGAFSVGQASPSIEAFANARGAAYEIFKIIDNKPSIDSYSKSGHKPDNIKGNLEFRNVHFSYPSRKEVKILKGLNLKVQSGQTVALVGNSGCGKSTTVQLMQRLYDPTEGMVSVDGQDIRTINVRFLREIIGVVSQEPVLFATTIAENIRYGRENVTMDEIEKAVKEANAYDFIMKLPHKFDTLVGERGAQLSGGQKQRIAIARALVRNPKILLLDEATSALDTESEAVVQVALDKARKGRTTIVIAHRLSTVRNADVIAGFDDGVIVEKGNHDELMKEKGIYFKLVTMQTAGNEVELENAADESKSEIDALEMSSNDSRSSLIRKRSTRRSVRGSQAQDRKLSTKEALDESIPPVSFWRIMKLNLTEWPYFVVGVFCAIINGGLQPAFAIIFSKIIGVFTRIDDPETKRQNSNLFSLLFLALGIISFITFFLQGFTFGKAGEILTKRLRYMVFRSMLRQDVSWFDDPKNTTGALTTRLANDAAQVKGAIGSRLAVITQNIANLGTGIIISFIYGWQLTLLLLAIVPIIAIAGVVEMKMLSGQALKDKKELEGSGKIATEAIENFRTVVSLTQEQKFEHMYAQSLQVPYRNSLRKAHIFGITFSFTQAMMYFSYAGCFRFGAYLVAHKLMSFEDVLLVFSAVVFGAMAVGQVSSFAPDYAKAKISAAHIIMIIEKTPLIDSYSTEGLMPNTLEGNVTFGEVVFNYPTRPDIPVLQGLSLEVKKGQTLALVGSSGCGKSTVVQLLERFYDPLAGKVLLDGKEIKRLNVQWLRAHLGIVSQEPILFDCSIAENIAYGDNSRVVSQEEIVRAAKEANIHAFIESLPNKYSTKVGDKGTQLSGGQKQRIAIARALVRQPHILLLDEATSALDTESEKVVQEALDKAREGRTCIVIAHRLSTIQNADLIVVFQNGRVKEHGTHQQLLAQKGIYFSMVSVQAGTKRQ
Chain of CYP2C19 (P33261 whole entry): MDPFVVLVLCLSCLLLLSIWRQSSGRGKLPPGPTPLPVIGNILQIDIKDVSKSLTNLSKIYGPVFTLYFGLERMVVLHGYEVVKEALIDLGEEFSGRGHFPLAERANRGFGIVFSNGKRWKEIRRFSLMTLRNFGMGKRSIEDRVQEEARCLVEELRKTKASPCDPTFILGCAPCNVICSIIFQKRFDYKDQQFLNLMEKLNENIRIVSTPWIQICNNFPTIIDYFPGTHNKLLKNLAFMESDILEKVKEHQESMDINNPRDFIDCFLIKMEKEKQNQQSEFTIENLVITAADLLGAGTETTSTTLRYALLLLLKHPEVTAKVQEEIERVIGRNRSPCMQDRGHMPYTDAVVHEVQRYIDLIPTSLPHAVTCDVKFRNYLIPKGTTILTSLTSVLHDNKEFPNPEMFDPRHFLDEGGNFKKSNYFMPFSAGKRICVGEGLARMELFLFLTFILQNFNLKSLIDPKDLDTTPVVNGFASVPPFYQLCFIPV
Chain of CYP2C9 (P11712 whole entry): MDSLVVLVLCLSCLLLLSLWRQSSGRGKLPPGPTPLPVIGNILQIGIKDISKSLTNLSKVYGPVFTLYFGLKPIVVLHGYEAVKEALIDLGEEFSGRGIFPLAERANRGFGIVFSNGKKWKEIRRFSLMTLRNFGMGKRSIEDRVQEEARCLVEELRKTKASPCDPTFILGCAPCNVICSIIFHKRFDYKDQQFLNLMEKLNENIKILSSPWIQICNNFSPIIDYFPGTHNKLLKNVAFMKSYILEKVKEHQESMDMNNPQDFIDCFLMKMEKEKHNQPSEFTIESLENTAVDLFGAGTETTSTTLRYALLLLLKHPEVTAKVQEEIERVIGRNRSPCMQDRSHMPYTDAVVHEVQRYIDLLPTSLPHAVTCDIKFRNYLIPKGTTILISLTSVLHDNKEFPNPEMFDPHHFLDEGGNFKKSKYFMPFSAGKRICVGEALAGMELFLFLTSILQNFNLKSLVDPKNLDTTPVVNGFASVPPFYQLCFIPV
Chain of CYP2D6 (P10635 whole entry): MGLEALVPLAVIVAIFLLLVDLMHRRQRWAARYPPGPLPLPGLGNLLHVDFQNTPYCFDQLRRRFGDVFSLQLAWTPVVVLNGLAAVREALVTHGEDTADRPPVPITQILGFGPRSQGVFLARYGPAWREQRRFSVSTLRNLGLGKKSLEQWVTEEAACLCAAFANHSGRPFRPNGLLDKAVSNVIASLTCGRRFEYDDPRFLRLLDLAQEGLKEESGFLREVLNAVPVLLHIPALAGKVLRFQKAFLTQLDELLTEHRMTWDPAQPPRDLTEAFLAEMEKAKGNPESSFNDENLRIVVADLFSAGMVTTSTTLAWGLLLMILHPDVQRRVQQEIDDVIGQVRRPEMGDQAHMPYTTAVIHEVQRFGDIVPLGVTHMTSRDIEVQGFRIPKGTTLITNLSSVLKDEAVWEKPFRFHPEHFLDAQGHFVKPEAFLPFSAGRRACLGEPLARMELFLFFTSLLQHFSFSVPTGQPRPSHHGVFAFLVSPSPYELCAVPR

For `CS(=O)(=O)OC[C@H](O)[C@@H](O)COS(C)(=O)=O` [treosulfan, L‐threitol‐1,4‐bis‐methanesulfonate], the pIC50 at CYP3A4 was 2.73; against CYP2C19 it was 3.01; against P-gp (human, in vitro cell test system (cell line not given), probe loperamide), below 3.00. Also, the pKi is 2.92 on CYP3A4, 3.11 at CYP2C19 and 2.75 on P-gp. Moreover, on CYP3A4 (40 to 10 000 μM treosulfan, any pre-incubation condition), the “inhibition of CYP3A4 using testosterone as the substrate” value was “did not inhibit”. Moreover, the “inhibition of CYP1A2” value on CYP1A2 is recorded as “did not inhibit”. In addition, the “inhibition of CYP2B6” value on CYP2B6 was “did not inhibit”. The “inhibition of CYP2C8” value against CYP2C8 is recorded as “did not inhibit”. The “inhibition of CYP2C9” value against CYP2C9 was “did not inhibit”. Further, on CYP2D6, the “inhibition of CYP2D6” value was “did not inhibit”. Moreover, the AUC was 1450 µg·h/mL in data set [1] (day −4, patients) and 1420 µg·h/mL in data set [1] (day −6, patients). Also, the half-life was 1.93 h in [1] (day −4, patients) and 1.86 h in data set [1] (day −6, patients). For the same molecule, the “administered dose excreted in urine” value in [1] (patients) was “About 40%”. Moreover, the “rate at which dose was excreted in urine” value in data set [1] (patients, CV% = 31.98%) stood at 130.38 mL/min. In addition, in data set [2], the “Log P O:W” value was −1.58. Besides, the “B:P (blood‐plasma ratio)” value in data set [3] is on record as 0.88. In data set [4], the “GFR fraction, literature” value is “Estimated (literature[20]: 0.41 ± 0.22)”.

By pIC50 is commonly meant the negative decadic logarithm of the IC50, by convention in mol/L. Read a low pIC50 as a large IC50. Usually pKi stands for −log10 of the Ki, conventionally taken in molar units. The term AUC denotes the area under the concentration-time curve, a measure of exposure. Lower therefore signals less exposure. By half-life is commonly meant the time needed for the level to fall by half in the phase considered.

The values above are taken from article PMC9291915 (British Journal of Clinical Pharmacology, 2021).
